Our source for the IC50, Selectivity and inhibition values is ChEMBL document CHEMBL1133584, “Potent and selective non-peptidic inhibitors of endothelin-converting enzyme-1 with sustained duration of action” (J Med Chem, 2000).

Experiment [1] has as its target T1, Endothelin-converting enzyme 1 (Homo sapiens, UniProt P42892).
T1 sequence (P42892 whole entry): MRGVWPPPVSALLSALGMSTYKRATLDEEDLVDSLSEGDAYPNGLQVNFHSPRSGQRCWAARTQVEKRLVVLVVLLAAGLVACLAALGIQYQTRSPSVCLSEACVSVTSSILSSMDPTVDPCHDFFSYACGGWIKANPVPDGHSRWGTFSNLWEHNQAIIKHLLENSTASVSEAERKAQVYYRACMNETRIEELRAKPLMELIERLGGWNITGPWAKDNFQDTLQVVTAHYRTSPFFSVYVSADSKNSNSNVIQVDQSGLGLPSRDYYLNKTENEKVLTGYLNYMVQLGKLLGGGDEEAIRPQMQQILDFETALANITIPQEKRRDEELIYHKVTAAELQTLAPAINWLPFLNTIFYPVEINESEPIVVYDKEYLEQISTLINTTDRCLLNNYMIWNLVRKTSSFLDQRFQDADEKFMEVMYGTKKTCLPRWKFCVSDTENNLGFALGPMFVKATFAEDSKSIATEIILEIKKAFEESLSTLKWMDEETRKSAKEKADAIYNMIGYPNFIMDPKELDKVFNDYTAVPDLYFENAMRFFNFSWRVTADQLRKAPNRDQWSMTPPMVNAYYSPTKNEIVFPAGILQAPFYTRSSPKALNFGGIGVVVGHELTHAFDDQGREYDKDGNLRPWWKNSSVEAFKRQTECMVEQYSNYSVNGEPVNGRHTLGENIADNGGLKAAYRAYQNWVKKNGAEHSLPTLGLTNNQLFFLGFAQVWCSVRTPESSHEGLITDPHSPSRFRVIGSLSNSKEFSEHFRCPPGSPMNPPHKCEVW
The experiment in a line: In Vitro inhibition of recombinant human endothelin converting enzyme-1. In a few lines: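 Enzyme was human recombinant ECE-1a from membranes of CHO cells expressing it. The IC50 was determined by the assay method of earlier work.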

Experiment [2] is described as follows: Selectivity ratio of IC50 NEP/IC50 ECE. The procedure, abridged:
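ECE selectivity was the ratio of IC50 against rat kidney cortex NEP 24.11 to IC50 against CHO-membrane human recombinant ECE-1a.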

The next experiment addresses T2, Neprilysin (Rattus norvegicus, UniProt P07861).
T2 sequence (P07861 whole entry): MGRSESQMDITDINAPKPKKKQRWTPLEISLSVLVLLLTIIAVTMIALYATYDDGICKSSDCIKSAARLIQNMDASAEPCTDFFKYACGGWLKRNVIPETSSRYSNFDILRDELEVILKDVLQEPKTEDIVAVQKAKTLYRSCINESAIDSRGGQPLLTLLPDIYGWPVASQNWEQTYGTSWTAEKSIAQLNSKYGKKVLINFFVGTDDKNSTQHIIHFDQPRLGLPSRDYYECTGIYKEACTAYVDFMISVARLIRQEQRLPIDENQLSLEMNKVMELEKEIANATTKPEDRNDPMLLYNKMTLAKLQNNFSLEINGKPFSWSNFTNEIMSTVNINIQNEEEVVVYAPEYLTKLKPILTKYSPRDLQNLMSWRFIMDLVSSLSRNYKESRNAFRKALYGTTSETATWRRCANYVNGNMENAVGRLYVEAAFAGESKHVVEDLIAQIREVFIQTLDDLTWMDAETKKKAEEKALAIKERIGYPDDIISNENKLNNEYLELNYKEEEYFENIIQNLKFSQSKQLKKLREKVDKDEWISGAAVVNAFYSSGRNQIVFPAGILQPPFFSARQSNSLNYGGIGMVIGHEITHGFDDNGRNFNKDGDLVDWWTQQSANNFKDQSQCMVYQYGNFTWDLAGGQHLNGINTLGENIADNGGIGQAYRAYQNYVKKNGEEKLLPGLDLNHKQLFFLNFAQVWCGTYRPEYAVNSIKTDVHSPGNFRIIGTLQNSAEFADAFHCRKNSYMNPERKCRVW
Kind of experiment: In vitro inhibition of rat neutral endopeptidase.

Experiment [3] addresses T3, Endothelin-converting enzyme 1 (Homo sapiens) (UniProt P42892).
T3 sequence (whole entry): T1 sequence (P42892 whole entry)
Kind of experiment: Inhibition of Endothelin-converting enzyme 1 activity at a concentration of 1 uM. In a few lines: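 Human recombinant ECE-1a came from CHO cell membranes. Activity was measured with test compound at 1 µM and expressed as percent inhibition.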

The structures appear in SMILES notation.

What is called IC50 is the point on the concentration scale where inhibition reaches its midpoint. The inhibition is the share of the control response that was lost under treatment. Lower therefore signals a response near the control. Regarding `O=C(O)[C@H](Cc1ccc2c(c1)oc1ccccc12)NCP(=O)(O)O`, the IC50 is 0.022 µM in experiment [1] and 2.3 µM on Neprilysin. Moreover, in experiment [2], the Selectivity was determined as 104. The compound further returned an inhibition in experiment [3] of 92%.

Consider `Cn1c2ccccc2c2ccc(CC(NCP(=O)(O)O)c3nnn[nH]3)cc21` (stereo not drawn), for which the concentration for half-maximal inhibition (IC50) in experiment [1] was > 4 µM; against Neprilysin, 0.14 µM. In addition, the Selectivity in experiment [2] was < 0.03.

On to `O=C(O)[C@H](Cc1ccc2c(c1)oc1ccccc12)NC(=O)[C@H](Cc1ccc2c(c1)oc1ccccc12)NCP(=O)(O)O`, for which the IC50 in experiment [1] is 0.0064 µM; at Neprilysin, 0.0027 µM. For the same compound, in experiment [2], the Selectivity turned out to be 0.42. Also, the inhibition in experiment [3] was determined as 95%.

`O=C1c2ccccc2-c2ccc(CC(NCP(=O)(O)O)c3nnn[nH]3)cc21` (stereo not drawn): the half-maximal inhibitory concentration (IC50) in experiment [1] is 0.03 µM; on Neprilysin, 0.23 µM. The Selectivity in experiment [2] turned out to be 7.7.

For the compound `O=P(O)(O)CNC(Cc1ccc2c(c1)oc1ccccc12)c1nnn[nH]1` (stereo not drawn), the half-maximal inhibitory concentration (IC50) turned out to be 0.006 µM in experiment [1] and 0.114 µM against Neprilysin. The Selectivity in experiment [2] came out at 19.

Regarding `CC(C)CCCC(N[C@@H](Cc1ccc2c(c1)oc1ccccc12)C(=O)O)P(=O)(O)O` (stereo partly drawn), the figures for the half-maximal inhibitory concentration (IC50) (in experiment [1]; at Neprilysin) were 0.065 µM and > 16 µM, respectively. Moreover, the Selectivity in experiment [2] is > 286. Besides, the inhibition in experiment [3] was 89%.

`COc1cc(CCC(N[C@@H](Cc2ccc3c(c2)oc2ccccc23)C(=O)O)P(=O)(O)O)cc(OC)c1OC` (stereo partly drawn): the half-maximal inhibitory concentration (IC50) is 0.022 µM in experiment [1] and 18 µM against Neprilysin. Further, the Selectivity in experiment [2] worked out at 818. Besides, in experiment [3], the inhibition was 92%.

On to `O=P(O)(O)CNC(Cc1ccc2c(c1)Cc1ccccc1-2)c1nnn[nH]1` (stereo not drawn), for which the 50% inhibitory concentration (IC50) in experiment [1] amounted to 0.52 µM; at Neprilysin, 0.45 µM. For the same compound, the Selectivity in experiment [2] came out at 0.9.

As for `CC(C)CC(NC(=O)[C@H](Cc1ccc2c(c1)oc1ccccc12)NCP(=O)(O)O)C(=O)O` (stereo partly drawn), the concentration for half-maximal inhibition (IC50) worked out at 0.013 µM in experiment [1] and 0.031 µM on Neprilysin. Also, the Selectivity in experiment [2] is 2.3. In addition, the inhibition in experiment [3] came to 92%.

`O=C(O)C(Cc1ccccc1)NC(=O)[C@H](Cc1ccc2c(c1)oc1ccccc12)NCP(=O)(O)O` (stereo partly drawn): the IC50 in experiment [1] came out at 0.023 µM; against Neprilysin, 0.012 µM. Further, the Selectivity in experiment [2] amounted to 0.5. In addition, in experiment [3], the inhibition was 91%.

For the compound `O=C(O)[C@H](Cc1ccc2c(c1)oc1ccccc12)NC(CCc1cccc2cccnc12)P(=O)(O)O` (stereo in doubt; 40n'), the 50% inhibitory concentration (IC50) in experiment [1] was determined as 0.2 µM; against Neprilysin it was 48 µM.

Take `NCCCCC(N[C@@H](Cc1ccc2c(c1)oc1ccccc12)C(=O)O)P(=O)(O)O` (stereo in doubt; 40o'): the 50% inhibitory concentration (IC50) is 0.097 µM in experiment [1] and > 100 µM against Neprilysin.

`CC(N[C@@H](Cc1ccc2c(c1)oc1ccccc12)C(=O)O)P(=O)(O)O` (stereo in doubt; 40u): the IC50 in experiment [1] amounted to 0.096 µM; at Neprilysin it was 28 µM.

With `CC(N[C@@H](Cc1ccc2c(c1)oc1ccccc12)C(=O)O)P(=O)(O)O` (stereo in doubt; 40v), the results for the concentration for half-maximal inhibition (IC50) (in experiment [1]; against Neprilysin) were 0.18 µM and 47 µM, respectively.

Consider `O=P(O)(O)C(CCc1cccc2ccccc12)N[C@@H](Cc1ccc2c(c1)oc1ccccc12)c1nnn[nH]1` (stereo in doubt; 43a'), for which the IC50 in experiment [1] was found to be 0.0026 µM; against Neprilysin it was 0.21 µM.

As to `O=P(O)(O)C(CCc1cccc2ccccc12)N[C@@H](Cc1ccc2c(c1)oc1ccccc12)c1nnn[nH]1` (stereo in doubt; 43b'), the half-inhibitory concentration (IC50) worked out at 0.44 µM in experiment [1] and 13 µM against Neprilysin.
